Screening results: PubChem BioAssay, The Scripps Research Institute Molecular Screening Center
LYPLA1 inh = blocks human lysophospholipase 1, a PME1 counter-screen; AID 2174; inhibition, % at 5.9 µM; recombinant LYPLA1, FP-Rh probe fluorescence polarization; 320,000 tested, 0.16% active;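 active = inhibition above the mean of all tested compounds plus 3 SD, set per campaign, cut at about 14% in these data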;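 also: inhibitors block serine hydrolase probe labeling of LYPLA1 so polarization falls; 0% = enzyme with DMSO and 100% = wells lacking LYPLA1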
Fam108B counter = counter-screen for RBBP9 inhibitors: inhibitors of mouse Fam108B; recombinant Fam108B, FP-Rh probe fluorescence polarization; inhibition, % at 9.51 µM; 300,000 tested, 0.33% active;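 active = inhibition above the screen mean inhibition plus 3 SD, computed separately per campaign, cut at about 18% in these data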;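 also: inhibitors lower polarization as less probe binds the enzyme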
LYPLA2 inh = LYPLA2 (human) inhibition in PME1 counter-screen; O95372; recombinant LYPLA2, FP-Rh probe fluorescence polarization; inhibition, % at 5.9 µM; 320,000 tested, 0.38% active; AID 2177;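 active = inhibition above the screen-wide mean plus 3 SD, limit set per campaign, cut at about 26% in these data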;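 also: 0% = LYPLA2 with DMSO and 100% = wells lacking LYPLA2 enzyme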
RBBP9 inhibitor = blocks human serine hydrolase RBBP9. O75884. AID 1515. recombinant RBBP9, FP-Rh probe fluorescence polarization. 220,000 tested, 0.2% active. inhibition, % at 7.94 µM;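 active = inhibition above the campaign mean of all tested compounds plus 3 SD, cut at about 14% in these data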;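 also: plate controls were DMSO wells with RBBP9 for no effect and wells lacking RBBP9 protein for full effect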
Target sequence (O75884 whole entry, looked up): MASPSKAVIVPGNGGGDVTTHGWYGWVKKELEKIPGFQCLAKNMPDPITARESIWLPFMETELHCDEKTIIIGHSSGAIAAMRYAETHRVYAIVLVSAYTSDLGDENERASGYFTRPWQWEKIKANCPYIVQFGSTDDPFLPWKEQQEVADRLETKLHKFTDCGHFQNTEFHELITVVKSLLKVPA
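System: RBBP9 protein | Quantity: 2.5 µM RBBP9 dispensing solution, before mixing | Reagent: FP-Rh probe, 375 nM dispensing solution | Timing: Enzyme-compound preincubation 30 min, then probe labeling 45 min, 25 °C | Measured by: Fluorescence polarization | Read-out: % inhibition | Replication: One well per compound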
PME-1 primary = blocks human protein phosphatase methylesterase 1; Q9Y570; recombinant PME-1, FP-Rh probe fluorescence polarization; inhibition, % at 5.9 µM; 320,000 tested, 0.53% active; AID 2130;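 active = inhibition above the campaign mean of all compounds plus 3 SD, cut at about 26% in these data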;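 also: competitive labeling of PME-1 active site by serine hydrolase directed probe; 0% = PME-1 with DMSO and 100% = wells lacking PME-1 enzyme; inhibitors block probe labeling so polarization falls and inhibition rises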
Target sequence (Q9Y570 whole entry, looked up): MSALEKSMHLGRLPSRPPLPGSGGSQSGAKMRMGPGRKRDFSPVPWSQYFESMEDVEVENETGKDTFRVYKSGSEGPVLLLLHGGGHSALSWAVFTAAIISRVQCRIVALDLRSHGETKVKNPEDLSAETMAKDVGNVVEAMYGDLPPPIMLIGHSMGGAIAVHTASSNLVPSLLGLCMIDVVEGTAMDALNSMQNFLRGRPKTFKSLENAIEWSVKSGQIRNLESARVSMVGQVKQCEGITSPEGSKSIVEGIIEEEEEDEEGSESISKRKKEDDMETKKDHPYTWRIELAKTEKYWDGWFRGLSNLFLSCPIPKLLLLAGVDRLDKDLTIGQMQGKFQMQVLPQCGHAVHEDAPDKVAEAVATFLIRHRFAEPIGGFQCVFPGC
PAD4 inh = PAD4 (human) enzyme inhibition; Q9UM07; recombinant PAD4, RCA probe fluorescence polarization; 330,000 tested, 0.41% active; AID 485272; inhibition, % at 6.36 µM;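 active = percent inhibition above a cutoff equal to the mean of all tested compounds plus 3 SD, cut at about 15% in these data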;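 also: 0% = PAD4 with RCA probe and DMSO and 100% = probe without PAD4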
Fam108b confirm = Fam108b (mouse) hydrolase inhibition, confirmation assay; AID 1978; recombinant Fam108b, FP-Rh probe fluorescence polarization; shares compounds with Fam108B counter; inhibition, % at 9.51 µM; 930 tested, 44% active;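 active = inhibition above a limit from the primary screen, the mean over all compounds plus 3 SD, cut at about 19% in these data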;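 also: 0% = median of active Fam108b wells and 100% = catalytically dead S170A mutant; inhibitors free the probe so polarization falls as inhibition rises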
Fam108b inh = inhibits mouse Fam108b in gel-based ABPP | 260 tested, 44% active | recombinant Fam108b, fluorophosphonate probe | shares compounds with Fam108B counter | inhibition, % at 20 µM; in the data active = inhibition above about 40%
LYPLA1 conf = counter-screen for PME1 inhibitors: confirmation of human LYPLA1 inhibitors | shares compounds with LYPLA1 inh | recombinant LYPLA1, FP-Rh probe fluorescence polarization | inhibition, % at 5.9 µM | 480 tested, 69% active;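 active = mean inhibition across replicates above the hit cutoff set in the primary screen, cut at about 15% in these data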;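 also: loss of FP-Rh probe labeling of LYPLA1 seen as lower polarization; 0% = LYPLA1 with DMSO and 100% = wells lacking LYPLA1 enzyme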
LYPLA2 conf = LYPLA2 (human) inhibition, confirmation counter-screen; shares compounds with LYPLA2 inh; recombinant LYPLA2, FP-Rh probe fluorescence polarization; inhibition, % at 5.9 µM; 1,100 tested, 72% active; AID 2232;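 active = mean inhibition across replicates above the hit cutoff set in the primary screen, cut at about 26% in these data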;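 also: blocked labeling of the enzyme by serine hydrolase FP-Rh probe lowers polarization; 0% = enzyme with DMSO and 100% = wells lacking LYPLA2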
PAD4 confirm = confirmation of human PAD4 inhibitors; shares compounds with PAD4 inh; recombinant PAD4, RCA probe fluorescence polarization; inhibition, % at 6.36 µM; 1,200 tested, 28% active; AID 488796;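 active = mean inhibition across replicates above the hit cutoff set by the earlier primary screen, cut at about 15% in these data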;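 also: inhibitors block active-site labeling by the probe so polarization falls; 0% = PAD4 with probe and DMSO and 100% = probe without PAD4 enzyme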
* = called active by the depositor; . = no result given; + = active, no number. Most compounds without a hit are left out; they make up all but 1.3% or so of the library.

SMILES	LYPLA1 inh	Fam108B counter	LYPLA2 inh	RBBP9 inhibitor	PME-1 primary	PAD4 inh	Fam108b confirm	LYPLA1 conf	LYPLA2 conf	PAD4 confirm	others
O=C(N[C@H]1C/C=C\C[C@H](CC(=O)N(CCO)Cc2ccccc2)C(=O)NC[C@H](c2ccccc2)OC1=O)OCC1c2ccccc2-c2ccccc21	.	.	.	.	.	-1	.	.	.	.
C=CCOC(=O)C1=C(C)NC(=S)NC1/C=C/c1ccccc1 (stereo not drawn)	-1	0	-2	-7	-5	0	.	.	.	.
C/C(=N\NC(=O)c1cccc(Cl)c1)C1C(=O)c2ccccc2C1=O	24*	31*	7	-4	4	1	34*	28*	.	.
CCc1ccc(S(=O)(=O)/N=C2/C=C(Sc3ncn[nH]3)C(=O)c3ccccc32)cc1	2	54*	40*	3	37*	37*	57*	.	47*	22*
CCOC(=O)c1c(C)[nH]c(C2=NNC(=Nc3ccccc3)SC2)c1C	.	.	.	-3	.	.	.	.	.	.
CCc1nnc(NC(=O)C2CCN(c3nc(C)cc(C)n3)CC2)s1	-2	-1	3	-1	-4	-3	.	.	.	.
CCCCC/C=N/NC(=O)c1[nH]c2ccc([N+](=O)[O-])cc2c1C	15*	-3	0	-12	-19	-2	.	40*	.	.
CCc1ccc(S(=O)(=O)/N=C2\C=C(Nc3cccc(C(=O)O)c3)C(=O)c3ccccc32)cc1	10	57*	15	.	29*	71*	78*	.	.	66*	Fam108b inh=40*
Cc1ccc(-c2csc3nc[nH]c(=O)c23)c(C)c1	1	-1	-3	.	2	0	.	.	.	.
CC(=O)N1CCN(C(=O)CCc2nnc(CCCCc3ccccc3)o2)CC1	-3	-3	-5	-2	-3	-7	.	.	.	.
CCN(CC)C(=O)C1c2ccccc2Oc2ccccc21	58*	47*	72*	.	70*	80*	3	2	3	7
N#Cc1c(N2CCCC2)nc(N)c2c(N)nc(N3CCCC3)cc12	7	58*	14	-10	21	48*	126*	.	.	43*	Fam108b inh=0
COC(=O)c1cc(C)nc2c1C(=O)C(=O)C=C2N1CCOCC1	72*	71*	79*	.	36*	72*	82*	91*	93*	67*	Fam108b inh=0
Cc1c(O)ccc(C(Cc2ccc3ccccc3n2)=NO)c1O	.	.	.	.	.	.	.	.	.	.	Fam108b inh=0
CCOc1ccc(C(=O)N/N=C/c2ccc(-c3ccc(S(=O)(=O)Nc4ncccn4)cc3)o2)cc1	-8	-3	-7	1	-7	-2	.	.	.	.
O=C(O)CSc1cc(NS(=O)(=O)c2ccc(Cl)cc2)c2ccccc2c1O	4	28*	28*	.	28*	31*	19*	.	13	-6
O=C(Nc1cc(Cl)ccc1-n1cncn1)c1ccc([N+](=O)[O-])s1	0	10	0	.	12	-4	.	.	.	.
Cc1cc(N/N=C/c2cccc(Cl)c2)nc(-n2nc(C)cc2C)n1	0	-2	6	-6	-5	3	.	.	.	.
O=[N+]([O-])c1ccc(O)c(C=NNC(=S)Nc2ccc(Cl)cc2Cl)c1	.	.	.	.	.	.	.	.	.	.	Fam108b inh=0
Nc1ccc(N2CCOCC2)c2nonc12	70*	9	70*	3	25	81*	.	1	.	-8
CC1=NN(c2ccc(Br)cc2)C(=O)/C1=C/c1cccs1	-2	6	11	-5	8	12	.	.	.	.
CSc1nsc(/C=C/Nc2ccc(O)cc2C)c1C#N	22*	21*	30*	0	51*	29*	14	-7	-7	-2
CC1(C)CC(=O)C2=C(C1)NC1=C(C(=O)c3ccccc31)C2c1ccccc1 (stereo not drawn)	0	14	3	-3	7	4	.	.	.	.
Cc1cc(C)c(S(=O)(=O)/N=C2\C=C(Nc3ccc(C(=O)O)cc3)C(=O)c3ccccc32)c(C)c1	-5	40*	11	.	15	53*	59*	.	.	40*	Fam108b inh=0
CC1(OC(=O)c2ccco2)C(=O)C=C2C=C(C3CC3)OC=C2C1=O (stereo not drawn)	21*	14	23	.	20	20*	.	15*	.	11
SMILES	LYPLA1 inh	Fam108B counter	LYPLA2 inh	RBBP9 inhibitor	PME-1 primary	PAD4 inh	Fam108b confirm	LYPLA1 conf	LYPLA2 conf	PAD4 confirm	others
CCOC(=O)C1CCCN(C(=O)C2c3ccccc3Oc3ccccc32)C1 (stereo not drawn)	56*	41*	59*	0	66*	94*	6	5	3	11
CCOc1ccc2nc3cc(NCc4ccc(OC)cc4)ccc3c(N)c2c1	19*	24*	37*	.	5	-7	-8	-9	-25	.
O=C(NC(=S)Nc1ccc2[nH]c(=O)[nH]c2c1)c1ccccc1F	-1	-3	4	.	8	-2	.	.	.	.
Cc1nn(-c2ccccc2)c(Cl)c1/C=N/Nc1ccc(S(=O)(=O)Nc2ccccc2C(=O)O)cc1[N+](=O)[O-]	1	33*	28*	-7	51*	-3	51*	.	13	.
CCc1ccc(CNc2ccc(O)cc2)cc1	6	37*	13	4	38*	15*	14	.	.	3
COc1ccc(Nc2nnc(SC(C(=O)Nc3ccc(OC)c(Cl)c3)c3ccccc3)s2)cc1 (stereo not drawn)	-4	38*	2	-13	52*	-5	25*	.	.	.
CCCCC[C@H]1CN(Cc2ccccc2)C(=O)[C@@H]1CC(=O)NCc1ccc(OC)cc1	2	2	0	.	4	1	.	.	.	.
CCOC(=O)C(Sc1cc(C)nc(N)n1)C(C)=O (stereo not drawn)	-4	0	7	-2	-3	0	.	.	.	.
Cc1cc(N/N=C\c2ccccc2)nc(-c2ccccc2O)n1	-10	8	-16	1	-7	0	.	.	.	.
COc1ccccc1CNC(=O)N1CCN(c2ccccc2Cl)CC1	-1	1	3	.	0	-6	.	.	.	.
CC(=O)Oc1ccc2c(c1)Oc1cc(OC(C)=O)ccc1C21OC(=O)c2ccccc21	106*	107*	119*	16*	121*	99*	145*	98*	121*	128*	Fam108b inh=0
